# PolyA inh = inhibitors of polyadenylation in S. cerevisiae | S. cerevisiae SKY197-pL101 polyadenylation reporter, beta-gal luminescence; efflux-impaired pdr1/pdr3 knockout yeast; score 100 = 6 SD above DMSO | activity score, % at 12 µM | 300,000 tested, 0.02% active | AID 1875;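 active means lowest replicate activity score at least 50, where 100 means six control SD above control mean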;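 further: yeast exposed to compound for 9 h at 30 °C; higher score means more reporter readthrough which indicates perturbed polyadenylation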
# A3G deaminase = inhibitors of human APOBEC3G DNA deaminase. AID 493012. Q9HC16. inhibition, % at 20 µM. 330,000 tested, 0.28% active. recombinant A3G, ssDNA deamination FAM/TAMRA fluorescence;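 active means inhibition of at least 40% at 20 µM, with no more than 30% in the related APOBEC3A deaminase screen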;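 further: plate controls were DMSO wells with A3G for no effect and wells lacking A3G enzyme for full effect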
# Target sequence (Q9HC16 whole entry, looked up): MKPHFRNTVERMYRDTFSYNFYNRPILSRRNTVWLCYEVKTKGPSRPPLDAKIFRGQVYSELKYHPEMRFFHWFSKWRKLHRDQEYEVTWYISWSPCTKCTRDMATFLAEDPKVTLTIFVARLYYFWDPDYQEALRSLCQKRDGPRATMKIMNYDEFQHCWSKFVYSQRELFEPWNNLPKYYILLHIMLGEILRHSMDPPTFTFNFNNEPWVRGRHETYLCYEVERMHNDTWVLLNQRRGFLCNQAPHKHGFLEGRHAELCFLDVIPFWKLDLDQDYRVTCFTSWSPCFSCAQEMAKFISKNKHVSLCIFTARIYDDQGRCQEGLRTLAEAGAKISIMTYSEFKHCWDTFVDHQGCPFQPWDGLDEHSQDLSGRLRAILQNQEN
# AHR activator = activates the human aryl hydrocarbon receptor; P35869; AHR-responsive luciferase reporter cells, luminescence; activation, % at 5 µM; 320,000 tested, 2.5% active; AID 2796; in the data active means activation above about 47%;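 further: 0% = vehicle wells and 100% = reference agonist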
# UCH37 DUB inh = human UCH37 deubiquitinating enzyme inhibition | Q9Y5K5 | purified proteasome/UCH37, Ub-AMC cleavage fluorescence | inhibition, % (test concentration not listed) | 330,000 tested, 0.33% active | AID 588478;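 active means mean inhibition over replicate wells above about 20%, limit read from the data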;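 further: 0% = compound-free wells with enzyme and 100% = wells lacking proteasome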
#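 Material: Human UCH37 enzyme supplied as purified proteasome complex | Schedule: 30 min preincubation with enzyme, 25 min cleavage at room temperature | Detection: AMC fluorescence 355/460 nm | Measure: % inhibition of Ub-AMC cleavage fluorescence | Controls: Wells without proteasome as full block, compound-free enzyme plus substrate as uninhibited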
# Arrestin-AP2 inh = human beta-arrestin and AP2 interaction inhibition. FITC-arrestin peptide / GST-AP2 beads, flow cytometry; AP2 beta2 appendage carries R879A mutation. inhibition, % at 10 µM. 340,000 tested, 0.31% active. AID 504490;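 active means inhibition above a set limit, near 3 SD of compounds lacking own fluorescence, cut at about 54% in these data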;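 further: plate controls were DMSO wells for no effect and 5 µM unlabelled arrestin peptide for full effect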
#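 System: GST-AP2 R879A bound to glutathione beads, E. coli-expressed. Also added: 50 nM FITC-arrestin peptide. Schedule: compound with beads 12 min RT, then probe 1 h RT. Signal: bead flow cytometry, FITC channel. Read-out basis: percent response.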
# A3A deaminase = blocks human APOBEC3A ssDNA deamination; recombinant A3A, FAM/TAMRA ssDNA deamination fluorescence; AID 493011; P31941; 330,000 tested, 0.41% active; inhibition, % at 20 µM;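 active means at least 40% inhibition at 20 µM here, with at most 30% in a related deaminase screen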;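 further: plate controls were A3A with DMSO for no effect and wells lacking A3A enzyme for full effect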
# Target sequence (P31941 whole entry, looked up): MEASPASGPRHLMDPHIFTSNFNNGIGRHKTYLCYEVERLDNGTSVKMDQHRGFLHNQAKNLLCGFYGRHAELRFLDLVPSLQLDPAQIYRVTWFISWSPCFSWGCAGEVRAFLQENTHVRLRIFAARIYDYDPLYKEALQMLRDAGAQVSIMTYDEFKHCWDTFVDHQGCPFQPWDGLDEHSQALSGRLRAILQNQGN
# Arr-AP2 CP1 = inhibitors of human beta-arrestin and AP2 interaction | inhibition, % at 10 µM | shares compounds with Arrestin-AP2 inh | 1,300 tested, 2% active | AID 504908 | GST-AP2 beads, FITC arrestin peptide binding, flow cytometry; GST-fused beta2-adaptin appendage, R879A mutant;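 active means inhibition above a set limit, roughly 3 SD of non-fluorescent compound noise, cut at about 38% in these data; inactive means inhibition at or below that limit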;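 further: loss of bead fluorescence from 50 nM FITC arrestin peptide bound to appendage; 0% = negative control wells and 100% = excess unlabelled arrestin peptide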
# GST GSH counter = disrupts GST binding to glutathione beads, arrestin-AP2 artifact; shares compounds with Arrestin-AP2 inh; GST-fluorescein binding to GSH beads, fluorescence, counter-screen; inhibition, % at 10 µM; 1,300 tested, 2% active;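 active means inhibition above 50%, about 3 SD of the inhibition seen with non-fluorescent compounds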;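 further: fluorescein maleimide labelled GST captured on 4 micron glutathione beads; higher means more loss of bead fluorescence from quenching or blocked binding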
# UCH37 reconfirm = confirmation of human UCH37 deubiquitinating enzyme inhibitors | shares compounds with UCH37 DUB inh | Proteasome-bound UCH37, Ub-AMC cleavage fluorescence | inhibition, % at 20 µM | 480 tested, 27% active;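 active means average inhibition over replicates above about 50%, so the earlier screening hit is confirmed, limit read from the data; inactive means the rest, counted as false positives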;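 further: based on cleavage rate fitted by regression over a 30 min kinetic read; 0% = proteasome plus Ub-AMC and 100% = Ub-AMC without proteasome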
# Starred values were filed as active, the others as inactive; nt = not tested or not shown. In the library only some 3.4% were active in any assay of this set; here they are far more common.
SMILES,PolyA inh,A3G deaminase,AHR activator,UCH37 DUB inh,Arrestin-AP2 inh,A3A deaminase,UCH37 reconfirm,others
CC(C)NC(=O)/C(C#N)=C\c1ccc(N(C)C)o1,-7.5,-10.8,-3.7,37.0*,-7.3,2.7,35.8,
Cc1c(C(=O)OCCOC(C)C)[nH]c2c1C(=O)CC(c1ccco1)C2 (stereo unspecified),-10.8,14.5,41.1,3.7,4.4,22.6,nt,
Nc1nc(N)nc(-c2cccc(Br)c2)n1,nt,nt,nt,nt,-4.5,nt,nt,
COc1ccccc1CN1CC(C(=O)NCc2c(F)ccc(C)c2F)CCC1=O (stereo unspecified),-1.5,-6.3,7.7,0.8,8.7,-7.7,nt,Arr-AP2 CP1=-0.8;GST GSH counter=-3.8
Cc1oc2c(c1C(=O)O)C(=O)c1ccccc1C2=O,-14.0,7.6,11.1,49.0*,-3.3,11.0,45.9,
CCn1c(C)nc2cc(C(=O)NN=Cc3cccc(O)c3O)ccc21,nt,nt,nt,4.1,nt,nt,nt,
COc1cc(NC(=O)CC(C)=NNC(=O)Cc2ccccc2)c(OC)cc1Cl,nt,nt,nt,-0.3,nt,nt,nt,
CC(=O)C(C(C)=O)C1(O)C(=O)c2ccccc2C1=O,25.5,-5.4,5.7,70.1*,-6.3,-2.0,78.1*,
Cc1cc(C)c(NC(=O)COC(=O)c2ccc([N+](=O)[O-])s2)c(C)c1,-4.8,-8.3,0.0,4.0,4.6,-1.1,nt,
CC(C)CCN(N=O)C(Cc1ccccc1)CN(N=O)C(Cc1ccccc1)CN(C)N=O (stereo unspecified),nt,nt,nt,0.4,nt,nt,nt,
CCn1c(=O)n(CC(=O)Nc2cc(OC)ccc2OC)c(=O)c2ccccc21,2.1,0.1,7.9,0.9,25.9,-1.4,nt,Arr-AP2 CP1=-5.1;GST GSH counter=14.7
O=C1CN(C(=O)COC(=O)c2ccc([N+](=O)[O-])s2)c2ccccc2N1,nt,1.6,0.1,75.6*,-9.4,0.8,7.9,
O=C1C(O)=C(O)C(=O)c2ccccc21,nt,-1.6,15.2,72.5*,1.8,0.0,-37.7,
O=C(NN=Cc1cccnc1)c1cc2ccccc2cc1O,nt,nt,nt,10.4,nt,nt,nt,
COc1ccc(Br)cc1C=NNC(=O)c1cccc(S(=O)(=O)N2CCOCC2)c1,nt,nt,nt,2.8,nt,nt,nt,
Cc1oc2c(c1C(=O)c1ccccc1)C(=O)C(=O)c1ccccc1-2,-22.6,6.6,63.6*,49.2*,0.2,4.7,32.6,
CCCc1nn(-c2ccccc2)c2c1C(c1cccs1)C(C#N)=C(N)O2 (stereo unspecified),-20.7,5.8,-0.1,3.6,-0.1,-0.8,nt,
COC(=O)c1ccccc1Sc1c(C=NOC(=O)c2ccccc2)c(C(F)(F)F)nn1C,nt,nt,nt,-0.2,nt,nt,nt,
Cc1ccc(C)c(-c2csc(NC(=O)C3=COCCO3)n2)c1,-12.9,-0.2,4.2,2.9,-5.0,4.6,nt,
CCOC(=O)c1c(C)cc(=O)oc1C,-1.3,0.6,-0.8,4.8,22.1,2.4,nt,
O=C(COC(=O)c1ccc([N+](=O)[O-])s1)NCc1ccc(F)cc1,2.0,4.2,0.5,65.0*,3.0,0.3,25.3,
CN(CC(=O)Nc1ccccc1Cl)C(=O)COC(=O)c1ccc([N+](=O)[O-])s1,nt,-2.3,-0.1,75.8*,-1.3,0.1,12.9,
O=[N+]([O-])c1cc([N+](=O)[O-])c2oc(-c3ccccc3)c(Br)c2c1O,-38.0,nt,nt,26.7*,-4.0,nt,71.0*,
O=C1Nc2c(Cl)cc(Cl)cc2C1=O,nt,nt,nt,62.2*,-2.1,nt,74.6*,
O=C(CC12CC3CC(CC(C3)C1)C2)NC(Cc1ccccc1)C(=O)O (stereo unspecified),2.5,-4.4,0.4,0.7,55.0*,-1.4,nt,Arr-AP2 CP1=-1.2;GST GSH counter=8.9
SMILES,PolyA inh,A3G deaminase,AHR activator,UCH37 DUB inh,Arrestin-AP2 inh,A3A deaminase,UCH37 reconfirm,others
O=C1c2ccccc2C(=O)c2[nH]c(=O)[nH]c21,3.0,24.2,-8.5,41.4*,15.9,11.7,47.9,
Cc1cc(C)n(Cc2ccc(C(=O)Nc3ccc(Br)cc3C)o2)n1,5.6,-1.1,32.5,4.5,13.8,1.1,nt,
ON=C1CCC/C1=C\c1ccco1,nt,nt,nt,2.1,nt,nt,nt,
O=C(Nc1cc(Cl)cc(Cl)c1)Nc1cnccn1,-15.6,-4.0,19.6,4.8,-8.6,2.7,nt,
Cc1cc(C)nc(SCC(=O)NN=Cc2cccs2)n1,nt,nt,nt,1.6,nt,nt,nt,
NC(=O)SCC(=O)Nc1cccc(Cl)c1,-12.3,-4.1,-0.6,0.6,81.8*,0.6,nt,Arr-AP2 CP1=19.1;GST GSH counter=10.1
CCCNC(=O)[C@@H]1CCCN1C(=O)C1CCN(S(=O)(=O)c2ccc(C)cc2)CC1,-21.8,-0.1,-0.9,1.8,54.4*,-0.9,nt,Arr-AP2 CP1=4.7;GST GSH counter=-2.0
CN(Cc1ccccc1)C(=O)c1cccc(NC(=O)Cc2ccc([N+](=O)[O-])cc2)c1,nt,-7.1,-0.9,41.0*,1.7,-4.2,9.3,
O=C(Nc1nc(-c2ccccc2)cs1)Nc1ccc(F)cc1F,-15.0,-0.5,-5.7,3.3,4.6,2.7,nt,
O=C(NCc1ccccc1)c1ccc(N2CCC3(CC2)CC(c2ccccc2)=NO3)c([N+](=O)[O-])c1,-13.4,-7.1,1.6,46.9*,-0.9,-1.3,2.7,
COc1cccc(NC(=O)Nc2cnccn2)c1,-10.7,-4.3,35.8,-1.0,3.1,-3.8,nt,Arr-AP2 CP1=2.6;GST GSH counter=-11.6
NC(=O)COC(=O)c1ccc(Cl)c(S(=O)(=O)N(Cc2ccccc2)c2ccc(Cl)cc2)c1,-3.7,-5.8,0.2,38.8*,3.5,0.7,-37.3,
Cc1ccc(C=c2sc3nc(-c4ccccc4Br)nn3c2=O)o1,nt,nt,nt,9.3,nt,nt,nt,
CCn1ccnc1CNC(=O)C1CCC(=O)N(Cc2ccccc2F)C1 (stereo unspecified),18.0,-5.3,-0.5,0.5,54.2*,-1.5,nt,Arr-AP2 CP1=-9.3;GST GSH counter=2.6

# Bioassay records as filed in PubChem.
